Experimental data collected from several papers.
Lines come from different studies, so protocols differ.
SMARCA2: SWI/SNF-related matrix-associated actin-dependent regulator of chromatin subfamily A member 2 (SMARCA2, Homo sapiens, UniProt P51531)
DRD2: D(2) dopamine receptor (DRD2, Homo sapiens, UniProt P14416)
BRAF V600E: Serine/threonine-protein kinase B-raf (BRAF, Homo sapiens, UniProt P15056, V600E)
BPTF: Nucleosome-remodeling factor subunit BPTF (BPTF, Homo sapiens, UniProt Q12830)
MAST1: Microtubule-associated serine/threonine-protein kinase 1 (MAST1, Homo sapiens, UniProt Q9Y2H9)
PADI2: Protein-arginine deiminase type-2 (PADI2, Homo sapiens, UniProt Q9Y2J8)
Blk: Tyrosine-protein kinase Blk (Blk, Mus musculus, UniProt P16277)

The ΔTm of `O=c1nc2n(c3cccc(Cl)c13)CC/C2=C\c1ccccc1` is reported as 2.14 °C (SMARCA2; thermal stability, DSF; 100 µM).
With `COc1cc(CNCCc2c[nH]c3ccccc23)cc(Cl)c1OCC(N)=O` the inhibition was 30.3% (DRD2; enzyme activity, inhibitor; 10 µM).
For `Cc1ccc(C(CS(=O)(=O)c2ccccc2)=NNC(N)=S)cc1`, the inhibition was 69% (BRAF V600E; enzyme activity, inhibitor, ATP luminescence; 1 µM).
`NS(=O)(=O)c1ccc(Nc2nc(-c3ccc(F)cc3)c3ccccc3n2)cc1` has a remaining binding of 63% (BPTF; binding, competition with immobilised ligand; 1 µM).
The ΔTm of `CC(C)(C)/C=C1\CCn2c1nc(=O)c1c(Cl)cccc12` is reported as -0.14 °C (SMARCA2; thermal stability, DSF; 100 µM).
`Cc1ccc(C(=O)Nc2ccc(CN3CCN(C)CC3)c(C(F)(F)F)c2)cc1C#Cc1cnc2cccnn12` has a remaining activity of 95% (MAST1; enzyme activity, inhibitor; 23.5 nM).
`N=C(CF)NCCC[C@H](NC(=O)c1ccccc1C(=O)O)c1nn[nH]n1` has a kinact/KI of 42.5 M⁻¹ s⁻¹ (PADI2; enzyme activity, inhibitor).
`Oc1ccc(-c2nc(-c3ccncc3)c(-c3ccc(F)cc3)[nH]2)cc1` has a ΔTm of 0.56 °C (SMARCA2; thermal stability, DSF; 10 µM).
The remaining activity of `Cc1cnc(NC2CCOCC2)nc1-n1cnc(C(=O)NC(CN)c2cc(F)cc(Cl)c2)c1` (stereo not shown) is reported as 106% (Blk; enzyme activity, inhibitor, radiometric; 1 µM).
For `Cc1ccc(N=Nc2sc(NN=C(CS(=O)(=O)c3ccccc3)c3ccc(C)cc3)nc2C)cc1`, the inhibition was 73% (BRAF V600E; enzyme activity, inhibitor, ATP luminescence; 1 µM).
The binding vs control of `Fc1cccc(-n2cnc3c(NCc4nc5c(F)c(F)ccc5[nH]4)nc(N4CCOCC4)nc32)c1` is reported as 23% (MAST1; binding, competition with immobilised ligand; 10 µM).
With `CCC(/C=C1\CCn2c1nc(=O)c1ccc(O)cc12)CC` the ΔTm was -0.07 °C (SMARCA2; thermal stability, DSF; 100 µM).
With `N=C(CF)NCCC[C@H](NC(=O)c1ccccc1)c1nn[nH]n1` the kinact/KI was 6.42 M⁻¹ s⁻¹ (PADI2; enzyme activity, inhibitor).
With `CN(C)/C=C1\CCCn2c1nc(=O)c1c(Cl)cccc12` the ΔTm was 0.49 °C (SMARCA2; thermal stability, DSF; 100 µM).
`Cc1ccc(C(CS(=O)(=O)c2ccccc2)=NNC2=NC(=O)C(=NNc3ccc([N+](=O)[O-])cc3)S2)cc1` has an inhibition of 72% (BRAF V600E; enzyme activity, inhibitor, ATP luminescence; 1 µM).
`CC1(c2ccccc2)COCC(N)=N1` (stereo not shown) has a ΔTm of 2.78 °C (Beta-secretase 1 (BACE1, Homo sapiens, UniProt P56817); thermal stability, DSF; 2.1 mM, pH 5.4).
The kinact/KI of `CC(C)(C)n1nnc([C@H](CCCNC(=N)CF)NC(=O)c2ccc(-c3ccccc3)cc2)n1` is reported as 189 M⁻¹ s⁻¹ (PADI2; enzyme activity, inhibitor).
For `CCC(CC)CC1CCn2c1nc(=O)c1c(Cl)cccc12` (racemic), the ΔTm was 1.33 °C (SMARCA2; thermal stability, DSF; 100 µM).
The inhibition of `CC(=O)N[C@H]1CSSC[C@@H](C(=O)N[C@@H](Cc2c[nH]c3ccccc23)C(N)=O)NC(=O)[C@H](Cc2ccccc2)NC(=O)[C@H](CCCNC(=N)N)NC1=O` is reported as 42% (Melanocortin receptor 3 (MC3R, Homo sapiens, UniProt P41968); ligand displacement, radioligand; 10 µM, 40 min).
The inhibition of `Cc1ccc(C(CS(=O)(=O)c2ccccc2)=NN=C2N=C(c3ccc(C)cc3)CS2)cc1` is reported as 43% (BRAF V600E; enzyme activity, inhibitor, ATP luminescence; 0.1 µM).
`NS(=O)(=O)c1ccc(CCNCc2ccc(-c3ccccc3F)o2)cc1` gave an inhibition of 34.6% (DRD2; enzyme activity, inhibitor; 10 µM).
`CCN1CCCn2c1nc1c2c(=O)n(C)c(=O)n1C` gave an inhibition of 5% (Adenosine receptor A3 (ADORA3, Homo sapiens, UniProt P0DMS8); ligand displacement, radioligand; 10 µM, cell membranes).
`CCCOc1ccc(OC)c(F)c1C(=O)c1ccc(C(=O)N[C@@H]2CNC[C@H]2NC(=O)c2ccc3[nH]ncc3c2)cc1` has a remaining activity of 120% (Dual specificity mitogen-activated protein kinase kinase 4 (Map2k4, Mus musculus, UniProt P47809); enzyme activity, inhibitor; 10 µM).
For `Cc1cc(=O)oc2cc(NC(=O)[C@@H](N)CCCNC(=N)N)ccc12`, the Km was 88 µM (Endoplasmic reticulum aminopeptidase 2 (ERAP2, Homo sapiens, UniProt Q6P179); enzyme activity, substrate).
`N=C(CF)NCCC[C@H](NC(=O)c1ccc(-c2ccccc2)cc1)c1nn[nH]n1` has a kinact/KI of 17.2 M⁻¹ s⁻¹ (PADI2; enzyme activity, inhibitor).
`Cc1ccc(C(CS(=O)(=O)c2ccccc2)=NNc2nc(C)c(N=Nc3ccccc3)s2)cc1` gave an inhibition of 26% (BRAF V600E; enzyme activity, inhibitor, ATP luminescence; 10 nM).
`NCCCC[C@H](NC(=O)[C@@H]1CCCN1C(=O)[C@@H]1CSSC[C@H](N)C(=O)N[C@@H](Cc2ccc(O)cc2)C(=O)N[C@@H](Cc2ccccc2)C(=O)N[C@@H](CCC(N)=O)C(=O)N[C@@H](CC(N)=O)C(=O)N1)C(=O)NCC(N)=O` has an Emax of roughly 100% (Vasopressin V2 receptor (AVPR2, Homo sapiens, UniProt P30518); cAMP, agonist, TR-FRET; CHO-K1).
With `CC(C)(C)c1nc(-c2cccc(NS(=O)(=O)c3c(F)cccc3F)c2F)c(-c2ccnc(N)n2)s1` the inhibition was 58% (BRAF V600E; enzyme activity, inhibitor, ATP luminescence; 0.1 µM).
With `CCC(/C=C1\CCn2c1nc(=O)c1ccc(Cl)cc12)CC` the ΔTm was -2.09 °C (SMARCA2; thermal stability, DSF; 100 µM).
`Cc1ccc(C(CS(=O)(=O)c2ccccc2)=NNc2nc(C)c(N=Nc3cccc(C)c3)s2)cc1` gave an inhibition of 35% (BRAF V600E; enzyme activity, inhibitor, ATP luminescence; 10 nM).
`Cc1ccc(Nc2nccc(N(C)c3ccc4c(C)n(C)nc4c3)n2)cc1S(N)(=O)=O` has an inhibition of 9% (Blk; enzyme activity, inhibitor; 0.3 µM).
`Cc1cnc(Nc2ccc(OCCN3CCCC3)cc2)nc1Nc1cccc(S(=O)(=O)NC(C)(C)C)c1` gave a ΔTm of 0.8 °C (BPTF; thermal stability, DSF; 10 µM).
`CCC(/C=C1\CCn2c1nc(=O)c1c(Cl)c(Cl)ccc12)CC` gave a ΔTm of 2.86 °C (SMARCA2; thermal stability, DSF; 100 µM).
With `Nc1ncnc2occ(-c3ccc(NC(=O)Nc4cc(C(F)(F)F)ccc4F)cc3)c12` the remaining signal was 11% (Epidermal growth factor receptor (EGFR, Homo sapiens, UniProt P00533, G719S); cell-free assay; 20 µM).
`CCC(/C=C1\CCn2c1nc(=O)c1cc(OC)ccc12)CC` has a ΔTm of 0.14 °C (SMARCA2; thermal stability, DSF; 100 µM).
`N=C(CCl)NCCC[C@H](NC(=O)c1ccccc1)c1nn[nH]n1` gave a kinact/KI of 14.5 M⁻¹ s⁻¹ (PADI2; enzyme activity, inhibitor).
The ΔTm of `C[S+]([O-])c1ccc(-c2nc(-c3ccncc3)c(-c3ccc(F)cc3)[nH]2)cc1` (stereo not shown) is reported as 0.89 °C (BPTF; thermal stability, DSF; 10 µM).
